Rows were chosen to be rich in hits. Some 2.6% of all compounds tested hit in one or more screens of this group.
ERAP1 inh: blocks human ERAP1 aminopeptidase activity. recombinant ERAP1, Leu-AMC fluorescence, 60 min. inhibition, % at 10.7 µM. 340,000 compounds, 0.15% hits. AID 652197;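 active = mean replicate inhibition of at least 30%, or all replicates individually reaching that 30% level; inactive = mean below 30% and not every replicate reaching it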;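 also: 0% = neutral control wells and 100% = L-leucinethiol positive control wells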
GSIS activator: primary screen for activators of insulin secretion dependent on glucose, INS-1E cells, GLuc reporter luminescence; INS-1E GLuc reporter insulin secretion, 2-3 h; activation, % at 16.6 µM; 370,000 compounds, 0.61% hits; AID 743287;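 active = lowest replicate activation of at least 40%, so every replicate reaches that level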;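 also: 0% = median of neutral control wells and 100% = median of IBMX positive control wells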
E-selectin induc: induces E-selectin expression in human endothelial cells. HUVEC E-selectin immunofluorescence imaging; normalized: neutral wells 0, TNF-alpha wells 100. P16581. AID 686992. activation, % at 7.58 µM. 260,000 compounds, 0.37% hits;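 active = mean E-selectin-positive cell signal at least 10% of the positive control, reached in at least 60% of replicates, without over 20% cell loss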
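System: HUVEC / Compound: single concentration / Signal: immunofluorescence imaging / Read-out: percent E-selectin-positive cells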
miR122 inh: miR-122 inhibition in Huh7 cells. activation (reporter increase), % at 12.5 µM. AID 602342. Huh7 miR-122 Renilla luciferase sensor, 48 h; neutral wells = 0, positive control = 100. 340,000 compounds, 0.3% hits;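 active = mean replicate activation score at least 90 and every replicate individually at or above 90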;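 also: higher luciferase means less miR-122 activity so hits act as miR-122 inhibitors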
F508del corr: CFTR F508del correction in bronchial cells. CFBE cells, YFP halide quenching; stimulated with forskolin plus potentiator P3; % fluorescence drop versus neutral controls. activity (quench increase), % at 7.58 µM. 350,000 compounds, 0.36% hits. AID 720511;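 active = mean added fluorescence quench of at least 8% versus neutral control, with both replicates also reaching 8%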;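 also: cells transiently co-express mutant CFTR-F508del with the halide-sensitive YFP; corrector assay measuring rescue of mutant channel to the surface after 24 h compound exposure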
DENV2 CPE rescue: protects cells from dengue virus 2 cytopathic effect; DENV2-infected cells, cytopathic effect rescue, plate reader; CPE inhibition, % at 9.99 µM; 350,000 compounds, 1.7% hits; in the data active = CPE inhibition above about 20%, passing the limit was not always enough; tested in BHK-21 cells;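 also: 0% = median of neutral control wells and 100% = median of positive control wells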
Starred values were filed as active, the others as inactive; / = no result given; ! = not active in a repeat; [ ] = dose if it differs, or a comment.

SMILES	ERAP1 inh	GSIS activator	E-selectin induc	miR122 inh	F508del corr	DENV2 CPE rescue
CC(C)NC(=O)N(C)C[C@H]1Oc2ccc(NC(=O)Nc3ccc(F)cc3)cc2C(=O)N([C@@H](C)CO)C[C@@H]1C	2	4	0	2[16.7 µM]	-1	-5
CC(OC(=O)c1ccc2c(=O)n3c(nc2c1)CCC3)C(=O)NC1CCCCC1C (stereo unspecified)	-5	26	2	2	1	33*
O=C(NC1CCCCC1)N[C@H]1CC[C@@H](CCNS(=O)(=O)c2ccccc2)O[C@H]1CO	2	11	1	/	-2	0
O=C(C1CC1)N1C[C@@H]2[C@H](c3ccccc31)[C@H](CO)N2C(=O)c1ccccn1	/	2	0	5[16.7 µM]	2	10
COc1ccc2c3c([nH]c2c1)[C@@H](CO)N(C(=O)Nc1ccc(F)cc1)CC31CCN(S(=O)(=O)c2cccc(F)c2)CC1	-1	-24	0	/	6	0
Cn1c(N)c(C(=O)COC(=O)CCc2ccccc2)c(=O)n(C)c1=O	1	-3	107*	-10	-2	9
CN(C)CC(=O)N[C@@H]1CC[C@H](CC(=O)NCc2ccccc2F)O[C@H]1CO	2	8	0	/	-4	-4
CCn1c(O)c(/C=N/N=C/c2ccc(OC)cc2)c2cc(C3=NNC(=O)CC3)ccc21	5	65*	/	1	3	5
CCCc1nc2oc3c(NCCOCCO)ncnc3c2c2c1COC(C)(C)C2	/	/	/	-17	/	/
CC(=O)Nc1ccc(C=NNC(=O)CCCC(=O)NN=Cc2ccc(NC(C)=O)cc2)cc1	-4	41*	0	/	0	0
O=C1/C(=C/c2cccc(Cl)c2)CSc2sccc21	0	20	1	/	0	-1
COCCCNc1nccn2ccnc12	-3	-2	0	5	-3	4
COc1ccc(S(=O)(=O)Nc2ccc3c(c2)C(=O)N([C@H](C)CO)C[C@@H](C)[C@@H](CN(C)Cc2ccccc2)OCCCC[C@@H](C)O3)cc1	/	-18	0	19[16.7 µM]	0	1
CC(Oc1ccccc1)C(=O)N=Nc1c(O)[nH]c2ccc([N+](=O)[O-])cc12 (stereo unspecified)	0	-17	0	232*	0	-3
COc1cccc(CNC(=O)c2ccc3c(c2)S(=O)(=O)N=C2CCCCCN23)c1	1	-1	/	-6	2	-5
CCCCCNC(=O)c1[nH]c(C(F)(F)F)nc1-c1ccccc1	-1	-37	/	-4	-1	28*
CCC(=O)c1ccc(OCC(=O)Nc2ccc3c(c2)OCCO3)cc1	0	-2	0	-9	-2	2
Cc1noc(C)c1NC(=O)N(C)C[C@@H]1Oc2ccc(NC(=O)C3CCCCC3)cc2C(=O)N([C@H](C)CO)C[C@@H]1C	-1	-1	0	-3[16.7 µM]	3	4
C[C@@H]1CN([C@@H](C)CO)S(=O)(=O)c2ccc(-c3ccncc3)cc2O[C@@H]1CN(C)C(=O)Nc1ccc(C(F)(F)F)cc1	1	-6	1	30[16.7 µM]	4	-7
O=C(CN1C(=O)CCC1=O)Nc1cccc2c1C(=O)NC2=O	-1	41*	0	9	4	-3
COCC(=O)NCc1ccc2c(c1)cc(C)n2C	2	-2	/	/	2	1
CC(C)NC(=O)N[C@@H]1CC[C@@H](CCNS(=O)(=O)c2ccc(Cl)cc2)O[C@@H]1CO	-16	8	1	/	-5	-3
O=C(C1=C[C@H](C2CCCCC2)C[C@H](OCc2ccc(CO)cc2)O1)N1CCCC1	2	/	/	/	-3	14
CC1=C(C(=O)OC(C)C)C(c2ccc(N(C)C)cc2)C2=C(CC(C)(C)CC2=O)N1 (stereo unspecified)	/	-17	/	150*	/	/
COc1ccc(S(=O)(=O)N(C)C[C@H]2Oc3ccc(NC(=O)CCCN(C)C)cc3C(=O)N([C@H](C)CO)C[C@H]2C)cc1	0	8	21	0[16.7 µM]	1	-2
SMILES	ERAP1 inh	GSIS activator	E-selectin induc	miR122 inh	F508del corr	DENV2 CPE rescue
CC(NC(=O)c1cccc(S(=O)(=O)N2CCN(Cc3ccccc3)CC2)c1)c1ccccc1Cl (stereo unspecified)	-3	-10	/	/	0	14
C[C@H]1CN([C@@H](C)CO)C(=O)CCCn2cc(nn2)CO[C@@H]1CN(C)S(=O)(=O)c1ccc(Oc2ccccc2)cc1	10	5	0	-8	1	35*!
CCNC(=O)Nc1ccc2c(c1)C(=O)N(C)[C@@H]1CC[C@@H](CC(=O)NCc3cccc(F)c3)O[C@H]1CO2	/	3	0	4[16.7 µM]	2	-1
COC(C)(C)c1cc(C(C)(C)C)nc(N)n1	/	48*	/	0	/	/
CN(CC(=O)Nc1cccc(F)c1)CC(=O)N1CCc2ccccc21	1	-9	182*	/	1	1
C/C=C/c1ccc(C2[C@H]3CNC[C@@H]2N3Cc2cc(-c3ccccc3)on2)cc1 (stereo partly specified)	-1	72*!	0	/	-3	-2
Cc1cc(C)c(C(=O)NC2CCCc3c2cnn3-c2cccc(C)c2C)o1 (stereo unspecified)	-1	-7	/	-2	8.4*	-6
COc1ccc(-c2cc(C(=O)N3CCCCCC3)no2)cc1	-5	-5	/	7	2	0
CN(C1CCCCC1)S(=O)(=O)c1cn(C)c(=O)n(C)c1=O	-2	10	29*	4	0	1
C[C@H](CO)N1C[C@H](C)[C@@H](CN(C)C(=O)Nc2cccc3ccccc23)Oc2c(cccc2N(C)C)C1=O	6	2	3	4[16.7 µM]	-4	21*
CCNC(=O)C(=O)c1c(-c2ccccc2)[nH]c2ccccc12	-1	33	/	/	3	3
CN(C)CCNc1nc2sc3c(c2c(=O)n1-c1ccccc1)CCCCC3	11	0	0	7	0	4
CCc1c(C2CC2)ncn1Cc1cccc(-c2ccccc2)c1	16	-6	0	/	-1	20*
Cc1ccc(S(=O)(=O)N(c2nc(NC(C)C)nc(NC(C)C)n2)n2cnnc2)cc1	-2	-22	/	-2	0	24*
O=C(C[C@H]1CC[C@@H]2[C@H](COC[C@@H](O)CN2C(=O)c2cccnc2)O1)NCc1ccc(-c2ccccc2)cc1	1	9	0	-2[16.7 µM]	-5	23*
